Converted amounts (≈) assume the structure as drawn. The source made the active and inactive calls. The rule behind the calls is not given here.
How the values were obtained:
[1] = system: Staphylococcus aureus; assay: Antibiotic activity against Staphylococcus aureus 13709 by broth microdilution assay or Alamar blue dye based colorimetric assay; type: functional
How it was run: (§1)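 Broth microdilution following CLSI standards, read colorimetrically with Alamar Blue. Test compounds were made as 50 mM stocks in DMSO, then serially diluted 2-fold in the test wells from a top final concentration of 500 μM (500, 250, 125, 64, 32 μM and lower). The MIC was taken from this dilution series.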

[2] = system: Streptococcus pyogenes; assay: Antibiotic activity against Streptococcus pyogenes by broth microdilution assay or Alamar blue dye based colorimetric assay; type: functional; how it was run: as §1
[3] = system: Nakaseomyces glabratus; assay: Antibiotic activity against Candida glabrata by broth microdilution assay or Alamar blue dye based colorimetric assay; type: functional
[4] = system: Bacillus subtilis; assay: Antibiotic activity against Bacillus subtilis by broth microdilution assay or Alamar blue dye based colorimetric assay; type: functional; how it was run: as §1
[5] = system: Candida albicans; assay: Antibiotic activity against Candida albicans by broth microdilution assay or Alamar blue dye based colorimetric assay; type: functional
[6] = system: Bacillus anthracis; assay: Antibiotic activity against Bacillus anthracis by broth microdilution assay or Alamar blue dye based colorimetric assay; type: functional
How it was run: (§2)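 Minimum inhibitory concentration (MIC) by broth microdilution following CLSI standards, with Alamar Blue as the colorimetric reporter. Test compounds were made up as 50 mM stocks in DMSO and serially diluted 2-fold in the test wells. The top final well concentration was 500 μM (500, 250, 125, 64, 32, 16, 8, 4, 2, 1 μM, etc.).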

[7] = system: Staphylococcus aureus; assay: Antibiotic activity against methicillin-resistant Staphylococcus aureus isolate CAIRD116 by broth microdilution assay or Alamar blue dye based colorimetric assay; type: functional; how it was run: as §2
[8] = system: Staphylococcus aureus; assay: Antibiotic activity against methicillin-resistant Staphylococcus aureus isolate CAIRD142 by broth microdilution assay or Alamar blue dye based colorimetric assay; type: functional; how it was run: as §2
[9] = system: Staphylococcus aureus; assay: Antibiotic activity against methicillin-resistant Staphylococcus aureus isolate CAIRD148 by broth microdilution assay or Alamar blue dye based colorimetric assay; type: functional; how it was run: as §2
[10] = system: Staphylococcus aureus; assay: Antibiotic activity against methicillin-resistant Staphylococcus aureus isolate NE277 by broth microdilution assay or Alamar blue dye based colorimetric assay; type: functional; how it was run: as §2
[11] = target: Stromelysin-1 (Homo sapiens, UniProt P08254); assay: Inhibition of MMP3 (unknown origin)
[12] = system: RPMI-8226; assay: Growth inhibition of human RPMI8226 cells at 10 uM incubated for 48 hrs by SRB assay; type: functional; settings: RPMI-8226, 48 h, read-out: GI
[13] = system: K562; assay: Growth inhibition of human K562 cells at 10 uM incubated for 48 hrs by SRB assay; type: functional; settings: K562, 48 h, read-out: GI
[14] = system: CCRF-CEM; assay: Growth inhibition of human CCRF-CEM cells at 10 uM incubated for 48 hrs by SRB assay; type: functional; settings: read-out: GI
[15] = system: Ribosome; assay: Induction of ribosome stalling assessed as induction of stalling of ribosome at ermBL ORF at 50 uM by extension inhibition assay
How it was run: (§3)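 Primer extension inhibition was run on an ermBL gene template following the published procedure. Erythromycin, josamycin and tylosin were included in the reaction as references at 50 μM. The test agent was present at 50 or 250 μM.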

[16] = In-vitro inhibition of protein translation using pY71-sfGFP in PUREexpress in vitro protein synthesis system assessed as reduction in cell-free GFP protein translation at 50 uM measured every 20 mins for 2 hrs; type: functional
How it was run: (§4)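 Cell-free transcription-translation reactions were programmed with the pY71-sfGFP plasmid. The antibiotic solution was dried at the bottom of the tube before the reaction components were added. Erythromycin, josamycin and tylosin served as references at a final 50 μM. Reactions were incubated at 37 °C, with GFP fluorescence (excitation 488 nm, emission 520 nm) read every 20 min for 2 h.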

[17] = In-vitro inhibition of protein translation using pY71-sfGFP in PUREexpress in vitro protein synthesis system assessed as reduction in cell-free GFP protein translation at 250 uM measured every 20 mins for 2 hrs; type: functional; how it was run: as §4
[18] = system: Ribosome; assay: Induction of ribosome stalling (unknown origin) assessed as induction of stalling of ribosome at ermBL ORF at 250 uM by extension inhibition assay; how it was run: as §3
[19] = system: RPMI-8226; assay: Cytotoxicity human RPMI8226 cells assessed as cell lethality at 10 uM incubated for 48 hrs by SRB assay; type: functional
How it was run: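 Single-dose (10 μM) screen run by the NCI Developmental Therapeutics Program across its 60 cell-line panel. Read as percent growth inhibition.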

Stromelysin-1, sequence (P08254 whole entry): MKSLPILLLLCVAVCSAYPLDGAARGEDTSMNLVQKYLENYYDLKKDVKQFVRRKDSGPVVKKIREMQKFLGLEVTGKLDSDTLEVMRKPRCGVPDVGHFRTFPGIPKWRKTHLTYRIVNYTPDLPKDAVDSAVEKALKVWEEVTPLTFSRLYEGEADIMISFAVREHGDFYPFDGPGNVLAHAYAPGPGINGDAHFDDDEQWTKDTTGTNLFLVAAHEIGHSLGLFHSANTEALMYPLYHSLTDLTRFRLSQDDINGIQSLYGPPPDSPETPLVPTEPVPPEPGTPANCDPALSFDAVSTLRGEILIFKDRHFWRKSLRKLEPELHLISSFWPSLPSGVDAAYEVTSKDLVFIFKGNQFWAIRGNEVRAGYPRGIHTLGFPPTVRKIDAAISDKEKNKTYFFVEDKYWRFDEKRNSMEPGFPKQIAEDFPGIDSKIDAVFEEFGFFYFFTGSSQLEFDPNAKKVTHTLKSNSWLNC

| SMILES | MIC [1] [µM] | MIC [2] [µM] | MIC [3] [µM] | MIC [4] [µM] | MIC [5] [µM] | MIC [6] [µM] | MIC [7] | MIC [8] | MIC [9] | Activity [15] | translation inhibition (active/not active) [16] | other results |
| --- | --- | --- | --- | --- | --- | --- | --- | --- | --- | --- | --- | --- |
| C[C@@H]1CCCCCCCCC[C@H](OC(=O)CCC(=O)O)C(=O)/C=C/C(=O)O1 | 8 (≈ 3.06 µg/mL) | 125 (≈ 47.8 µg/mL) | 125 (≈ 47.8 µg/mL) | 32 (≈ 12.2 µg/mL) | 250 (≈ 95.6 µg/mL) | 16 (≈ 6.12 µg/mL) | 16 µM | 16 µM | 16 µM | – | – | MIC [10]: 16 µM (≈ 6.12 µg/mL); IC50 [11]: 50 µM; inhibition of growth at 10 µM [12]: 48% |
| C[C@H]1OC(=O)/C=C/C(=O)[C@@H](OC(=O)CCC(=O)O)CCCCCCCC[C@@H]1O | 16 (≈ 6.38 µg/mL) | 64 (≈ 25.5 µg/mL) | 64 (≈ 25.5 µg/mL) | 64 (≈ 25.5 µg/mL) | 125 (≈ 49.8 µg/mL) | 16 (≈ 6.38 µg/mL) | – | – | – | – | – | inhibition of growth at 10 µM [13]: 46%; inhibition of growth at 10 µM [14]: 48% |
| Cc1nnc(SCC2=C(C(=O)O)N3C(=O)[C@@H](NC(=O)Cn4cnnn4)[C@H]3SC2)s1 [CEFAZOLIN] | – | – | – | – | – | – | 256 µg/mL | 256 µg/mL | 256 µg/mL | – | – | – |
| CC[C@H]1OC(=O)[C@H](C)[C@@H](O[C@H]2C[C@@](C)(OC)[C@@H](O)[C@H](C)O2)[C@H](C)[C@@H](O[C@@H]2O[C@H](C)C[C@H](N(C)C)[C@H]2O)[C@](C)(O)C[C@@H](C)C(=O)[C@H](C)[C@@H](O)[C@]1(C)O [ERYTHROMYCIN] | – | – | – | – | – | – | > 32 µg/mL | > 32 µg/mL | > 32 µg/mL | Active | Active | – |
| C[C@H]1COc2c(N3CCN(C)CC3)c(F)cc3c(=O)c(C(=O)O)cn1c23.C[C@H]1COc2c(N3CCN(C)CC3)c(F)cc3c(=O)c(C(=O)O)cn1c23.O [LEVOFLOXACIN] | – | – | – | – | – | – | > 16 µg/mL | 0.25 µg/mL | > 16 µg/mL | – | – | – |
| CCC[C@@H]1C[C@@H](C(=O)N[C@@H]([C@H]2O[C@H](SC)[C@H](O)[C@@H](O)[C@H]2O)[C@H](C)Cl)N(C)C1 [CLINDAMYCIN] | – | – | – | – | – | – | > 16 µg/mL | > 16 µg/mL | > 16 µg/mL | – | – | – |
| C[C@@H]1CCCCCCCCC[C@H](OC(=O)CCC(=O)O)C(=O)C[C@@H](SC[C@@H](O)C(=O)O)C(=O)O1 | 8 (≈ 4.04 µg/mL) | 250 (≈ 126 µg/mL) | 64 (≈ 32.3 µg/mL) | 64 (≈ 32.3 µg/mL) | > 250 | 16 (≈ 8.07 µg/mL) | 32 µM | 32 µM | 16 µM | – | – | MIC [10]: 16 µM (≈ 8.07 µg/mL) |
| CC[C@H]1OC(=O)C[C@@H](O)[C@H](C)[C@@H](O[C@@H]2O[C@H](C)[C@@H](O[C@H]3C[C@@](C)(O)[C@@H](O)[C@H](C)O3)[C@H](N(C)C)[C@H]2O)[C@@H](CC=O)C[C@@H](C)C(=O)/C=C/C(C)=C/[C@@H]1CO[C@@H]1O[C@H](C)[C@@H](O)[C@@H](OC)[C@H]1OC | – | – | – | – | – | – | – | – | – | Active | Active | – |
| C[C@H]1c2cccc(O)c2C(=O)C2=C(O)[C@]3(O)C(=O)C(C(N)=O)=C(O)[C@@H](N(C)C)[C@@H]3[C@@H](O)[C@@H]21.O [DOXYCYCLINE] | – | – | – | – | – | – | 8 µg/mL | 16 µg/mL | 0.25 µg/mL | – | – | – |
| C[C@@H]1CCCCCCCCC[C@H](O)C(=O)C[C@@H](SC[C@@H](O)C(=O)O)C(=O)O1 | 2 (≈ 0.809 µg/mL) | 8 (≈ 3.24 µg/mL) | 16 (≈ 6.47 µg/mL) | 32 (≈ 12.9 µg/mL) | 64 (≈ 25.9 µg/mL) | 8 (≈ 3.24 µg/mL) | 2 µM | 4 µM | 2 µM | inactive | inactive | MIC [10]: 2 µM (≈ 0.809 µg/mL); inhibition [17]: inactive; Activity [18]: inactive; IC50 [11]: 100 µM; inhibition of growth at 10 µM [13]: 85%; Activity [19]: 2.4% |
| CO[C@@H]1[C@@H](O[C@@H]2O[C@H](C)[C@@H](O[C@H]3C[C@@](C)(O)[C@@H](OC(=O)CC(C)C)[C@H](C)O3)[C@H](N(C)C)[C@H]2O)[C@@H](CC=O)C[C@@H](C)[C@@H](O)/C=C/C=C/C[C@@H](C)OC(=O)C[C@H]1OC(C)=O | – | – | – | – | – | – | – | – | – | Active | Active | – |
| C[C@H]1OC(=O)/C=C/[C@@H](O)[C@@H](O)CCCCCCCC[C@@H]1O | 64 (≈ 19.2 µg/mL) | 500 (≈ 150 µg/mL) | > 1000 | > 1000 | > 1000 | 250 (≈ 75.1 µg/mL) | – | – | – | – | – | IC50 [11]: 150 µM; inhibition of growth at 10 µM [14]: 38% |
| C[C@@H]1CC(O)CCCCCCC[C@H](OC(=O)CCC(=O)O)C(=O)/C=C/C(=O)O1 (some centres not stated) | 32 (≈ 12.8 µg/mL) | 125 (≈ 49.8 µg/mL) | > 1000 | 250 (≈ 99.6 µg/mL) | > 1000 | 64 (≈ 25.5 µg/mL) | – | – | – | – | – | – |
